Cl transport mod: KCC2 cotransporter modulators, thallium flux, primary screen, cell-based, HEK293 KCC2, FluoZin-2 fluorescence, MLSMR; B-score of Tl+ flux slope (higher = more flux/activation; lower = inhibition) at 10 µM; KCC2 cells, thallium flux FluoZin-2 fluorescence; AID 1456, 2008; 190,000 tested, 2.2% active;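 active means thallium flux slope and its plate-corrected score both differing from the plate sample mean at a set confidence after two filtering rounds, in either direction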;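 further: slope of fluorescence scaled to starting intensity during 10 to 20 s after thallium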
Dynein transport: inhibitors of GR-EGFP nuclear translocation, primary screen, dynein cargo transport inhibitor project, imaging, high-content, 3617.4 mouse cells; test concentration mostly 20 µM; stimulated with dexamethasone, 1 µM; hits give low values; 220,000 tested, 0.47% active; z-score, hits read low;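 active means plate z-score of nuclear minus cytoplasmic receptor signal below a set negative limit, without overly bright fluorescence or cell loss, cut at about -3.5 in these data, passing the limit was not always enough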;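 further: z-score of nuclear minus cytoplasmic ring GR-EGFP intensity difference per well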
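Buffer or medium: tet-free medium with charcoal-stripped serum / Also added: dexamethasone agonist, 1.0 µM final, for 30 min / Timing: induction 48 h, compound 1 h, agonist 30 min / Measured by: high-content fluorescence imaging after fixation / Read-out: nuclear-to-cytoplasmic GR-EGFP distribution per well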
ABCB6 inh 2: ABCB6 transporter inhibitors, primary screen, K562-ABCB6 cells, flow cytometry, MLPCN library | ATP-binding cassette sub-family B member 6 (Homo sapiens), Q9NP58 | K562-ABCB6 porphyrin accumulation, 1 h; hits give low values | fluorescence ratio to DMSO, % at 10 µM | 360,000 tested, 0.19% active;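 active means fluorescence ratio to DMSO below 75%, the collection mean minus 3 SD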;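 further: signal is porphyrin accumulated inside mitochondria; lower ratio means ABCB6 inhibition with less porphyrin fluorescence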
pCIP destab: p/CIP-EGFP fusion destabilizers, primary screen, fluorescence, F442A cells; Q05BA5; 16 h; decrease of EGFP signal, % at 10 µM; 290,000 tested, 0.01% active; AID 1984, 2009;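 active means EGFP signal decrease of at least 30% at 10 µM or well 3 SD below plate mean, unless failing retest; inactive means the rest, including hits failing retest or dose response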
V-ATPase pHluor: regulators of yeast V-ATPase proton pumping, primary screen, pHLuorin cytosolic pH fluorescence; S. cerevisiae; response, % at 10 µM; 350,000 tested, 0.37% active; in the data active means response mostly above about 7.3%, no sharp cut-off; inactive means mostly below about 5.4%; further: actives read high
V-ATPase pH SP: yeast V-ATPase proton pumping modulators, confirmation, S. cerevisiae, pH-sensitive GFP, second cherry-pick; 980 tested, 2% active; response, % at 10 µM; shares compounds with V-ATPase pHluor; AID 602197, 2012; S. cerevisiae pHLuorin cytosolic pH, V-ATPase proton transport; in the data active means response above about 24%
Large screens that a line does not name were inactive (follow-up assays come after a bar, where shown). This excerpt belongs to a sample that is enriched for hits.

Cc1cc(C(=O)NC2CC(C)(C)Cc3c2cnn3-c2cccc(F)c2)nn1C (stereo not given)	none (no result: Cl transport mod, Dynein transport)
Cc1ccc(/C=N/n2c(-c3cccnc3)n[nH]c2=S)o1	none
CC(C)c1nc2sc(C(=O)O)c(N)c2c2c1CCCC2	none
CC(C)[C@H](NC(=O)c1ccc(F)cc1)C(=O)NC1=NCCS1	none (no result: Cl transport mod) | V-ATPase pH SP inactive
CCNC(=S)NC1CC2CCCC(C1)N2Cc1ccc(C)cc1 (stereo not given)	V-ATPase pHluor 6.3 (no result: Cl transport mod, Dynein transport) | V-ATPase pH SP inactive
C=CCNC(=O)COC(=O)C1CCN(S(=O)(=O)c2ccc3c(c2)OCCO3)CC1	none (no result: Cl transport mod, Dynein transport)
O=C1C2C3C=CC(C3)C2C(=O)N1c1nccs1 (stereo not given)	V-ATPase pHluor 9.4 (no result: Cl transport mod) | V-ATPase pH SP inactive
Fc1ccc(CSc2nsc(SCc3ccc(F)cc3)n2)cc1	none
CCCCN1C(=O)C(O)=C(C(C)=O)C1c1ccccc1 (stereo not given)	none (no result: Cl transport mod)
CCOC(=O)c1cnc2c(ccc3ccccc32)c1N	none (no result: Cl transport mod, Dynein transport)
CC(=O)Nc1cccc(C(=O)OC(C)C(=O)NC(=O)NC2CCCCC2)c1 (stereo not given)	V-ATPase pHluor 11 (no result: Cl transport mod, Dynein transport, pCIP destab) | V-ATPase pH SP inactive
CCN1CCN(C(=O)c2cn(CCOC)c(=O)c3c2c2ccccc2n3C)CC1	none
N#C/C(=C\c1cccs1)C(=O)NCc1ccccc1	none
CCCNS(=O)(=O)c1ccc(OCC(=O)Nc2ccc3c(c2)OCCO3)c(C)c1	none (no result: Cl transport mod, Dynein transport, pCIP destab)
Cc1ccc(S(=O)(=O)N2CCCCC2C(=O)Nc2nncs2)cc1 (stereo not given)	none
O=c1[nH]c(CN2CCN(c3ccccc3O)CC2)nc2ccccc12	V-ATPase pHluor 14 | V-ATPase pH SP inactive
O=C(Nc1cc(S(=O)(=O)N2CCCCC2)ccc1O)c1ccccc1NS(=O)(=O)c1ccc(F)cc1	none
O=C(CSc1nnc(-c2ccccc2)o1)N1CCCCC1	none (no result: Cl transport mod, Dynein transport) | V-ATPase pH SP inactive
Cc1occc1C(=O)N/N=C/c1sc(N2CCOCC2)nc1-c1ccccc1	V-ATPase pHluor 10 | V-ATPase pH SP inactive
CCOC(=O)COc1ccc2c(C#N)c3ccccn3c2c1	V-ATPase pHluor 9.6 | V-ATPase pH SP inactive
O=C(Nc1ccccc1N1CCCCC1)c1ccco1	none
Cc1ccc(C(=O)NNC(=O)CCn2nnc3ccccc32)cc1	V-ATPase pHluor 11 | V-ATPase pH SP inactive
CCCNC(=O)C1(C)CCCN(C(=O)C2(c3ccc(Cl)cc3)CCCC2)C1 (stereo not given)	none (no result: Cl transport mod, Dynein transport, pCIP destab, V-ATPase pHluor)
O=Cc1ccc(Sc2nnc(-c3ccccc3)o2)c([N+](=O)[O-])c1	none
CCc1nnc2c(N(C)S(=O)(=O)c3ccc(C)cc3)nc3ccccc3n12	none (no result: Cl transport mod, Dynein transport)
Fc1cccc(Cl)c1CNn1cn[nH]c1=S	V-ATPase pHluor 11 | V-ATPase pH SP inactive
O=C(c1ccco1)N1CCN(c2ncnc3c2nnn3Cc2ccccc2Cl)CC1	V-ATPase pHluor 10.2 | V-ATPase pH SP inactive
OCCCN=c1cc(-c2ccccc2)oc2ccc(Cl)cc12	none (no result: Cl transport mod)
CC1=NN(c2nc(-c3ccc(C)cc3)cs2)C(=O)C1N=Nc1cccc(C)c1 (stereo not given)	none
CN(C(=O)c1cccc(NC(=O)Cc2ccc(NC(=O)C3CCN(C(=O)CCc4ccccc4)CC3)cc2)c1)C1CCCCC1	V-ATPase pHluor 7.7 (no result: Cl transport mod, Dynein transport, pCIP destab) | V-ATPase pH SP inactive
CC(C)(C)C(=O)/C(C#N)=C/c1cccs1	none
Cc1ccc(S(=O)(=O)N2C[C@H]3C(=O)C[C@@H](c4ccccc4)N(S(=O)(=O)c4ccccc4C)[C@H]3C[C@H]2c2ccccc2)cc1	none (no result: Cl transport mod, Dynein transport, pCIP destab, V-ATPase pHluor)
COc1ccc(CCNC(=O)CSc2nnc(-c3ccccc3)o2)cc1OC	V-ATPase pHluor 10.9 (no result: Cl transport mod, Dynein transport) | V-ATPase pH SP inactive
O=C(C(=Cc1ccc(O)cc1)c1ccccc1)c1ccccc1	none (no result: Cl transport mod, Dynein transport, pCIP destab, V-ATPase pHluor)
Cc1cnc(C(=O)NC2CCSc3ccccc32)cn1 (stereo not given)	none (no result: Cl transport mod, Dynein transport)
COc1ccc(N2C(=NC(=O)C3CCCCC3)SC3CS(=O)(=O)CC32)cc1 (stereo not given)	V-ATPase pHluor 8.0 (no result: Cl transport mod, Dynein transport) | V-ATPase pH SP inactive
O=c1c2ccccc2sn1-c1cccc(Cl)c1	none (no result: Cl transport mod, Dynein transport, pCIP destab) | V-ATPase pH SP inactive
C/C(=N/NS(=O)(=O)c1ccc(CC(C)C)cc1)c1ccncc1	none (no result: Cl transport mod, Dynein transport)

Screening results: PubChem, several laboratories
